Measured values gathered from unrelated publications.
Lines come from different studies, so protocols differ.
Effect on: ABTS scavenging

SMILES	method	IC50
COc1ccc(-c2nc3ccccc3[nH]2)cc1OCc1ccccc1	absorbance	1760 nM
Cc1ccc(NC(=O)Cc2c[nH]c3ccccc23)cc1C	–	1580 nM
O=C(OC[C@H]1O[C@@H](OC(=O)c2cc(O)c(O)c(O)c2)[C@H](OC(=O)c2cc(O)c(O)c(O)c2)[C@@H](OC(=O)c2cc(O)c(O)c(O)c2)[C@@H]1O)c1cc(O)c(O)c(O)c1	absorbance	3590 nM
Fc1ccc2[nH]c(-c3cccc(OCc4ccccc4)c3)nc2c1	absorbance	1850 nM
CCOC(=O)c1cc(O)c(O)c(O)c1	absorbance	17700 nM
O=C(Cc1c[nH]c2ccccc12)Nc1cccc(I)c1	–	1150 nM
COc1cc(-c2oc3cc(O)cc(O)c3c(=O)c2O[C@@H]2O[C@H](CO)[C@@H](O)[C@H](O)[C@H]2O)ccc1O	absorbance	15300 nM
COc1ccc(-c2nc3cc(Cl)ccc3[nH]2)cc1OCc1ccccc1	absorbance	1750 nM
O=C1O[C@H]([C@@H](O)CO)C(O)=C1O	–	1.4 µg/mL
CCCCCCCCOc1ccc(NC(=O)Cc2c[nH]c3ccccc23)cc1	–	1800 nM
Cc1c(C)c2c(c(C)c1O)CC[C@@](C)(CCC[C@H](C)CCC[C@H](C)CCCC(C)C)O2	–	8.37 µg/mL
COc1cc(-c2oc3cc(O[C@@H]4O[C@H](CO)[C@@H](O)[C@H](O)[C@H]4O)cc(O)c3c(=O)c2O[C@@H]2O[C@H](CO)[C@@H](O)[C@H](O)[C@H]2O)ccc1O	absorbance	41700 nM
O=C(Cc1c[nH]c2ccccc12)Nc1ccc(F)cc1F	–	1310 nM
O=C(O)c1cc(O)c(O)c(O)c1	absorbance	8190 nM
Cc1cc2nc(-c3ccccc3OCc3ccccc3)[nH]c2cc1C	absorbance	1780 nM
